Test results from ChEMBL document CHEMBL3286272, “Synthesis, biological, and biophysical studies of DAG-indololactones designed as selective activators of RasGRP” (Bioorg Med Chem, 2014).
pKi: −log10 of the molar value. Activity calls are given as the source filed them. The calls are words filed in the database; no cut-off is given here.

How the values were obtained:
[1] = organism: Homo sapiens; experiment: Selectivity ratio of Ki for recombinant human PKC-epsilon to Ki for recombinant human GFP-tagged RasGRP3
[2] = target: Protein kinase C alpha type (Homo sapiens, UniProt P17252); experiment: Displacement of [3H]PDBu from recombinant human PKC-alpha after 5 mins by scintillation counting analysis in presence of phosphatidylserine
Summary of the method: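 [3H]PDBu binding competition with 100 μg/ml phosphatidylserine present; PKCα and RasGRP1-C1 assayed at 37°C for stability. Values are mean ± SEM of triplicate independent experiments.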

[3] = organism: Homo sapiens; experiment: Selectivity ratio of Ki for recombinant human PKC-alpha to Ki for recombinant human GFP-tagged RasGRP3
[4] = target: T1, Ras guanyl-releasing protein 3 (Homo sapiens) (UniProt Q8IV61); experiment: Binding affinity to recombinant human GFP-tagged RasGRP3 expressed in human LNCAP cells assessed as induction of protein translocation from plasma membrane to internal membrane at 10000 nM after 2 to 10 mins by confocal microscopic analysis; assay type: cell-based
T1 sequence (whole entry): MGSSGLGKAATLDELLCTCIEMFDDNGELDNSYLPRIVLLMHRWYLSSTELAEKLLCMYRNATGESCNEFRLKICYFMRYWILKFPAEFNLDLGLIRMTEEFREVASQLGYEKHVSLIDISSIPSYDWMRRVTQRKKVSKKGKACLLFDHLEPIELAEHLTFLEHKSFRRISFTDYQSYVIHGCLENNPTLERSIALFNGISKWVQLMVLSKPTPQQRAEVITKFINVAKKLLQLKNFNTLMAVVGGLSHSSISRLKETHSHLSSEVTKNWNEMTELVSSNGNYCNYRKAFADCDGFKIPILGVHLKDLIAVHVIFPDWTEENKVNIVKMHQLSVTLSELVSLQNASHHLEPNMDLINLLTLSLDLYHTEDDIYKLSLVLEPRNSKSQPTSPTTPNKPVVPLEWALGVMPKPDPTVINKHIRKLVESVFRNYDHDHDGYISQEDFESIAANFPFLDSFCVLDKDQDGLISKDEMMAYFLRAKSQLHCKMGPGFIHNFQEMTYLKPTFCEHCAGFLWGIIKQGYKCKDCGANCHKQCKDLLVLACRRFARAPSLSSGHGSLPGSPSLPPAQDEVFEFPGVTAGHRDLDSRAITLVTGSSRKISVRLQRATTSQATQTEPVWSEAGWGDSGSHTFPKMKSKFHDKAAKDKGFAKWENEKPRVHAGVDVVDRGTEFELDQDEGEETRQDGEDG
Summary of the method: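 LNCaP cells were transiently transfected with human GFP-PKCδ or GFP-RasGRP3 and imaged 24 h later by live confocal microscopy (488 nm excitation) every 30 s for 30 min after 10 μM ligand. Distribution was assessed from representative images. n = 3–6.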

[5] = test system: Lipid bilayer; experiment: Binding affinity to […] embedded 9:1 DMPC/DMPG giant vesicle at 2.42 to 6.05 uM by fluorescence anisotropy method
Summary of the method: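 Giant vesicles (DMPC/DMPG 9:1, rapid evaporation, 0.1 M sucrose, 0.1 M KCl, 2 mM Tris pH 7.4) were loaded with DPH-TMA at 1.25 μM final for 30 min at room temperature. Compound from DMSO stock was added at 2.42 and 6.05 μM final. Anisotropy was read at 430 nm with 355 nm excitation.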

[6] = target: T2, Protein kinase C epsilon type (Homo sapiens) (UniProt Q02156); experiment: Binding affinity to recombinant human YFP-tagged PKC-epsilon expressed in human LNCAP cells assessed as induction of protein translocation from plasma membrane to internal membrane at 10000 nM after 2 to 10 mins by confocal microscopic analysis; assay type: cell-based
T2 sequence (whole entry): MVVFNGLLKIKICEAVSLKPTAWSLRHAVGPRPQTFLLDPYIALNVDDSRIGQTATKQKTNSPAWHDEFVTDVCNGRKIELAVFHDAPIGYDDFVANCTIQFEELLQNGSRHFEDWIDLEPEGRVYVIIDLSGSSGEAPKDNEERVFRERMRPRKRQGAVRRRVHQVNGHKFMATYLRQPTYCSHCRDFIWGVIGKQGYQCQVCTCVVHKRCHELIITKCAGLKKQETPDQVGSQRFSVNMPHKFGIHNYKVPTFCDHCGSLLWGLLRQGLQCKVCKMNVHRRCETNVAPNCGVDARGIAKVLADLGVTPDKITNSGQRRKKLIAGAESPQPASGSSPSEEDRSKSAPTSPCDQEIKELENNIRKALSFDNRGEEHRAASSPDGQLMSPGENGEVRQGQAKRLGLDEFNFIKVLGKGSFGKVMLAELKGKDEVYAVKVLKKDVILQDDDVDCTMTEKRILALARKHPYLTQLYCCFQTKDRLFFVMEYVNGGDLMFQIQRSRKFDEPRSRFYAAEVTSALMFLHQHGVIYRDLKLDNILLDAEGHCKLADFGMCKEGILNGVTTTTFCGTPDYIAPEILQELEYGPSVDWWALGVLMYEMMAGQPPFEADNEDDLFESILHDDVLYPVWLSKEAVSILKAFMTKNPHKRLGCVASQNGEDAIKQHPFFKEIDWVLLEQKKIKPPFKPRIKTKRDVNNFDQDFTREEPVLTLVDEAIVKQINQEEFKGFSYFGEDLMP
Summary of the method: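 LNCaP cells were transiently transfected with human YFP-PKCε and imaged live by confocal microscopy 24 h later every 30 s for 30 min after 10 μM ligand. Membrane/cytoplasm intensity ratio from 4 μm2 regions was normalized to time 0. n = 3–6.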

| Ratio Ki [1] | pKi [2] | Ratio Ki [3] | Activity [4] | Activity [5] | Activity [6] | Structure (SMILES) |
| --- | --- | --- | --- | --- | --- | --- |
| 6.4 | 8.08 | 24 | Active | inactive | Active | CCCC(CCC)C(=O)OCC1(CO)C/C(=C\c2ccc3c(ccn3C)c2)C(=O)O1 (stereo not given) |
| 11 | 7.89 | 10 | Active | Active | Active | CCCC(CCC)C(=O)OCC1(CO)C/C(=C\c2cccc3ccn(C)c23)C(=O)O1 (stereo not given) |
| 64 | 7.79 | 49 | Active | Active | Active | CCCC(CCC)C(=O)OCC1(CO)C/C(=C\c2cn(C)c3ccccc23)C(=O)O1 (stereo not given) |
| 9 | 7.75 | 11 | Active | inactive | Active | CCCC(CCC)C(=O)OCC1(CO)C/C(=C\c2cccc3c2ccn3C)C(=O)O1 (stereo not given) |
| 6.6 | 8.12 | 6 | Active | Active | Active | CCCC(CCC)C(=O)OCC1(CO)C/C(=C\c2ccc3ccn(C)c3c2)C(=O)O1 (stereo not given) |
